From PubChem BioAssay
Calls of active or inactive are those of the source.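 The calls were made as follows, unless noted: active = inhibition of the reporter signal at or above 50%; inactive = inhibition below 50%.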

Assays:
[1] = inhibitors of TNFa-induced NFkB p65 translocation, primary screen, imaging, HUVEC, MLSMR starter and 10KST1 sets (AID 438;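 active = inhibition above 20% together with a positive visual image hit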;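 also: compound added about 3h40 before a 20 min TNFalpha stimulation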;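 as to inhibition: signal is the nuclear over cytoplasmic p65 intensity ratio per well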); details: HUVEC TNFa-induced p65 nuclear translocation; cell count: measured here: nuclei count (cytotoxicity indicator), at 2.08 µM; inhibition: at 2 µM, stronger effect = higher value, 0% TNFa-plus-vehicle, 100% no-TNFa wells
[2] = inhibitors of mutant huntingtin aggregation, primary screen, imaging, exon1htt(103Q)mCFP cells, high-content imaging (AID 483;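 active = visual image review flags a hit and inhibition of aggregation exceeds 20%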;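 also: compound exposure lasted 3 days before fixation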;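 as to nuclei count: percent of the per-plate median nuclei count of sample wells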); details: exon1htt(103Q)mCFP cell line, aggregate imaging, at 2 µM; inhibition of aggregation: stronger effect = higher value; nuclei count: measured here: cell count, toxicity
[3] = inhibitors of E-selectin induction by TNFa, primary screen, imaging, HUVEC, immunofluorescence, MLSMR starter and 10KST1 sets (AID 487;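 active = visually confirmed hit in the image check and inhibition above 20%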;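 as to inhibition: signal is fraction of cell area covered by stained E-selectin grains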;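 as to nuclei count: 100% = median nuclei count of all wells on the same plate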); details: HUVEC TNFalpha-induced E-selectin immunofluorescence imaging, at 2 µM; inhibition: stronger effect = higher value; nuclei count: measured here: cell number, toxicity
[4] = molecular target: Voltage-gated potassium channel subunit beta-2 (Rattus norvegicus) (UniProt P62483); test: KvBeta enzyme negative modulators, primary screen, biochemical, NADPH fluorescence (AID 622;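 active = fluorescence slope higher than the sample average by over 3 SD, cut at about -0.22 in these data, passing the limit was not always enough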;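 also: slope of raw intensity against log time taken from 70 to 1610 s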); details: recombinant KvBeta, 4-cyanobenzaldehyde reduction, at 10 µM, stronger effect = higher value
Chain of Voltage-gated potassium channel subunit beta-2 (Rattus norvegicus) (P62483 whole entry, looked up): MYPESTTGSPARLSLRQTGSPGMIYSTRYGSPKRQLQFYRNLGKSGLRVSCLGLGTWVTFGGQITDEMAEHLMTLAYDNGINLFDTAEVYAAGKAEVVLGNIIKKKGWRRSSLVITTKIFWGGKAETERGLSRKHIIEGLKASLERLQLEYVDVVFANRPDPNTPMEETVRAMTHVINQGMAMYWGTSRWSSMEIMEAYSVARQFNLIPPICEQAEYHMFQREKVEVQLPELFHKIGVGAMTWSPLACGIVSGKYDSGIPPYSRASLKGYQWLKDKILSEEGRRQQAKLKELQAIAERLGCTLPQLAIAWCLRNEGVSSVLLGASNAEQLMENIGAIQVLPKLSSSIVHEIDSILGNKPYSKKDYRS

[5] = molecular target: Voltage-gated potassium channel subunit beta-2 (Rattus norvegicus) (UniProt P62483); test: KvBeta positive modulators, primary screen, biochemical, NADPH fluorescence (AID 623;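 active = NADPH fluorescence slope more negative than the mean of all samples by about 3 SD, 99.7% confidence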;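 also: fluorescence intensity change per second fitted from 20 to 320 s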); details: Recombinant KvBeta, NADPH fluorescence decrease slope, 10 min; at 10 µM; stronger effect = lower value
[6] = molecular target: Alpha-2C adrenergic receptor (Homo sapiens) (UniProt P18825); test: modulators of alpha2C/GIRK thallium flux, primary screen, cell-based, HEK293 alpha2C/GIRK1/2 (AID 624;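 active = fluorescence slope after compound addition differing from the mean of all screened samples at 99.7% confidence, in either direction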;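 also: slope of fluorescence ratio to pre-addition baseline per second over 15 to 24 s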); details: thallium flux BTC fluorescence, at 10 µM, actives lie on both sides
Chain of Alpha-2C adrenergic receptor (Homo sapiens) (P18825 whole entry, looked up): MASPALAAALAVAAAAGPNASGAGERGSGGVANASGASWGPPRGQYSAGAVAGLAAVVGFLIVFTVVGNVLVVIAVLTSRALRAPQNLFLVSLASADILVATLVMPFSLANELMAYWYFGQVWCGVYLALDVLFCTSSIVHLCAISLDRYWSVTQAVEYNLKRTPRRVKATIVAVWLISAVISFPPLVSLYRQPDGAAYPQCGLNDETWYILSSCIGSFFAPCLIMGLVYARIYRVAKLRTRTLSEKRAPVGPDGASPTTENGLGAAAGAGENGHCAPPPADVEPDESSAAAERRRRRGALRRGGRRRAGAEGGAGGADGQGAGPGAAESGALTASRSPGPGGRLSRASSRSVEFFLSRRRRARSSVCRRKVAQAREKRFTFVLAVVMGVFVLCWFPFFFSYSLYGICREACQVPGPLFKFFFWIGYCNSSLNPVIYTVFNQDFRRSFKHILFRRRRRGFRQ

[7] = inhibitors of larval lipid processing in zebrafish, primary screen, whole organism, PED6 fluorescence, gall bladder and intestine (AID 686;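 active = a full or partial loss of lipid-probe fluorescence in the fish gall bladder, intestine or both, judged by eye; inactive = no fluorescence loss, or compound toxic to the fish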;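 also: larvae 5 to 7 days old with five fish per well; signal comes from phospholipase A2 cleavage of quenched PED6 carried via bile; overnight exposure to compound and PED6 before scoring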); details: Zebrafish larvae PED6 lipid processing, fluorescence scoring; screened at 20 µM (by protocol)
Method in brief: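 Also added: quenched phospholipase substrate PED6, 100 nM final, ingested by larvae; System: zebrafish larvae, 5-7 d; Quantity: 5 larvae per well; Compound: 20 µM single dose; Schedule: overnight compound and PED6 incubation; Read-out: visual per-well fluorescence inhibition score; Measured by: By-eye fluorescence microscopy; Medium: E3.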

[8] = inhibitors of Sendai virus-induced IRF3 signaling, primary screen, TLR/RLR signaling modifier project, cell-based, Sendai virus stimulus, luciferase, 10K MLSCN set (AID 602276;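 active = inhibition at or above 50% at 10 µM; inactive = inhibition below 50%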;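 also: firefly luciferase from ISG56 promoter only with Renilla not read in this screen; 0% = Sendai virus plus DMSO and 100% = medium plus DMSO without virus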); details: HEK293 RL24 IRF3 luciferase reporter, at 10 µM, stronger effect = higher value
[9] = inhibitors of poly I:C-induced TLR3 signaling, primary screen, cell-based, poly I:C stimulus, luciferase, 10K MLSCN set (AID 602277); details: HEK293-TLR3 RL24 IRF3 luciferase reporter, at 10 µM, stronger effect = higher value

| SMILES | cell count [1] | inhibition [1] | inhibition of aggregation [2] | nuclei count [2] | inhibition [3] | nuclei count [3] | fluorescence slope [4] | NADPH fluorescence slope [5] | slope [6] | outcome [7] | inhibition [8] | inhibition [9] |
| --- | --- | --- | --- | --- | --- | --- | --- | --- | --- | --- | --- | --- |
| CC1CC(C)CN(c2nc3c(c(=O)[nH]c(=O)n3C)n2CCCSc2nc3ccccc3s2)C1 (centres undefined) | 383 | -4.3% (inactive) | 33.6% (inactive) | 97.2% | -83.6% (inactive) | 107% | -0.445 (inactive) | -5e-05 (inactive) | 0.00577 (inactive) | inactive | 10.4% (inactive) | 11.5% (inactive) |
| COc1ccc(OC)c(NC(=O)CS(=O)(=O)c2ccccc2)c1 | 410 | -0.6% (inactive) | -1.6% (inactive) | 107% | -66.5% (inactive) | 121% | -0.438 (inactive) | 1.3e-05 (inactive) | 0.00539 (inactive) | inactive | -3.16% (inactive) | 6.62% (inactive) |
| COc1ccc(/C=N/n2c(SC)nnc2-c2ccccc2)cc1C | 384 | -0.9% (inactive) | 6.2% (inactive) | 103% | -68.1% (inactive) | 117% | -0.384 (inactive) | -2e-05 (inactive) | 0.00536 (inactive) | inactive | 2.46% (inactive) | -2.96% (inactive) |
| Cc1ccc(S(=O)(=O)C(C#N)c2nc3ccccc3nc2OC(C)C)cc1 (centres undefined) | 493 | 0% (inactive) | -10.6% (inactive) | 103% | -79.1% (inactive) | 114% | -0.38 (inactive) | -8.6e-05 (inactive) | 0.00476 (inactive) | inactive | 9.93% (inactive) | 10.6% (inactive) |
| COc1cccc(CN2C(=O)C3(C(C#N)=C(N)OC4=C3C(=O)CCC4)c3ccccc32)c1 (centres undefined) | 352 | -0.9% (inactive) | -11.5% (inactive) | 94.1% | -15.9% (inactive) | 77.7% | -0.414 (inactive) | -5.5e-05 (inactive) | 0.00531 (inactive) | inactive | 12.7% (inactive) | 14.6% (inactive) |
| COc1ccccc1N1CCN(c2cc(N3CCCC3)nc(C)n2)CC1 | 310 | 7.3% (inactive) | 0% (inactive) | 102% | -60.1% (inactive) | 136% | -0.471 (inactive) | -7.2e-05 (inactive) | 0.0045 (inactive) | inactive | 3.33% (inactive) | 1.07% (inactive) |
| COCCN(CCOC)C(=O)CCn1c(=O)oc2ccccc21 | 589 | 3.3% (inactive) | 2.1% (inactive) | 107% | 37.7% (inactive) | 100% | -0.462 (inactive) | -5.7e-05 (inactive) | 0.00623 (inactive) | inactive | 17.5% (inactive) | 8.78% (inactive) |
| CCOC(=O)c1c(C)oc2ccc(NS(=O)(=O)c3ccc4c5c(cccc35)C(=O)N4)cc12 | 429 | 6.5% (inactive) | -5.8% (inactive) | 99% | -185% (inactive) | 114% | -0.223 (inactive) | -1.1e-05 (inactive) | 0.00563 (inactive) | inactive | 21.2% (inactive) | 2.01% (inactive) |
| COc1ccc(Cl)cc1NC(=O)CSc1nncn1-c1cccnc1 | 391 | -10.2% (inactive) | 25.6% (inactive) | 58.8% | 60.5% (active) | 93.1% | -0.296 (inactive) | 1.5e-05 (inactive) | 0.00524 (inactive) | inactive | 15.1% (inactive) | 22.7% (inactive) |
| Cc1nn(Cc2ccccc2)c(C)c1NC(=O)c1cc(-c2ccco2)on1 | 408 | -8.1% (inactive) | -15.5% (inactive) | 101% | -15.3% (inactive) | 101% | -0.347 (inactive) | -6.8e-06 (inactive) | 0.00588 (inactive) | inactive | 9.89% (inactive) | 12.8% (inactive) |
| FC(F)Oc1cccc2cccnc12 | 538 | -5.8% (inactive) | -5.4% (inactive) | 103% | 67.2% (active) | 82.3% | -0.345 (inactive) | -1.3e-05 (inactive) | 0.00451 (inactive) | inactive | 10.2% (inactive) | 9.81% (inactive) |
| CCOC(=O)CSc1nc2sc(C)c(C)c2c(=O)[nH]1 | 419 | 1.6% (inactive) | -20% (inactive) | 104% | -75.6% (inactive) | 102% | -0.38 (inactive) | -5e-06 (inactive) | 0.00685 (inactive) | inactive | 8.58% (inactive) | 9.53% (inactive) |
| O=C(Nc1ccc2[nH]c3c(c2c1)CCCC3)c1ccco1 | 446 | -20.5% (inactive) | 31% (inactive) | 85.7% | 78.9% (active) | 103% | -0.288 (inactive) | -4.7e-05 (inactive) | 0.00582 (inactive) | inactive | -30.4% (inactive) | -98.2% (inactive) |
| Cc1ccc(OCC(O)Cn2c(NCCc3ccccc3)nc3c2c(=O)[nH]c(=O)n3C)cc1 (centres undefined) | 421 | -1.8% (inactive) | -12.3% (inactive) | 107% | -5.4% (inactive) | 113% | -0.444 (inactive) | 5.3e-06 (inactive) | 0.00534 (inactive) | inactive | -0.0675% (inactive) | 1.64% (inactive) |
| CCC(=O)Nc1ccc(NC(=O)c2ccccn2)cn1 | 778 | -11% (inactive) | -6.5% (inactive) | 102% | -9.1% (inactive) | 104% | -0.402 (inactive) | -5.9e-05 (inactive) | 0.00517 (inactive) | inactive | -3% (inactive) | 99.2% (active) |
| CCOC(=O)C1=C(c2ccccc2)N2CCS(=O)(=O)N=C2S1 | 531 | 0.5% (inactive) | -5.8% (inactive) | 105% | -98.9% (inactive) | 108% | -0.271 (inactive) | -1e-05 (inactive) | 0.0047 (inactive) | inactive | 16.1% (inactive) | 20.5% (inactive) |
| COc1cc(NC(=O)Nc2cccc(C(C)=O)c2)cc(OC)c1OC | 674 | -9.3% (inactive) | -22% (inactive) | 99.7% | -136% (inactive) | 97.7% | -0.438 (inactive) | -4.1e-05 (inactive) | 0.00508 (inactive) | inactive | 14% (inactive) | 12.9% (inactive) |
| C=CCOC(=O)CC(NC(=O)c1ccccc1)c1ccccc1 (centres undefined) | 510 | 9.6% (inactive) | -15.9% (inactive) | 98.4% | -231% (inactive) | 133% | -0.382 (inactive) | -6.2e-05 (inactive) | 0.00447 (inactive) | inactive | 13.9% (inactive) | 99% (active) |
| CCCCCCn1c(CN2CCCC(C)C2)nc2c1c(=O)n(C)c(=O)n2C (centres undefined) | 302 | -3.8% (inactive) | -10.6% (inactive) | 104% | -46.9% (inactive) | 114% | -0.396 (inactive) | -4.7e-05 (inactive) | 0.00516 (inactive) | inactive | 17.5% (inactive) | 9.02% (inactive) |
| O=C1C2CCCN2C(c2ccccc2)N1c1ccc(Cl)cc1 (centres undefined) | 374 | 5.5% (inactive) | -14.7% (inactive) | 99.5% | -25.3% (inactive) | 114% | -0.424 (inactive) | -6.3e-05 (inactive) | 0.00548 (inactive) | inactive | 31.4% (inactive) | -130% (inactive) |
| CCOc1ccccc1N1CC(O)=C(c2nc3ccccc3s2)C1=N | 348 | -0.8% (inactive) | 0.2% (inactive) | 97.7% | -69.5% (inactive) | 92% | -0.291 (inactive) | -3.9e-05 (inactive) | 0.00531 (inactive) | inactive | -19.5% (inactive) | 55.4% (active) |
| c1ccc(-c2nnc(SCc3nc4ccccc4[nH]3)o2)cc1 | 285 | 8.2% (inactive) | -3.4% (inactive) | 94.1% | 34.3% (inactive) | 87.8% | -0.304 (inactive) | -1.4e-05 (inactive) | 0.00613 (inactive) | inactive | 12.6% (inactive) | -7.21% (inactive) |
| COc1ccc(Cl)c(NC(=O)NCCN2CCN(c3ccccc3)CC2)c1 | 410 | 1.8% (inactive) | 1% (inactive) | 99.5% | -12.8% (inactive) | 119% | -0.29 (inactive) | -1.7e-05 (inactive) | 0.00501 (inactive) | inactive | 15.2% (inactive) | 23.5% (inactive) |
| O=C(CSc1ccccc1C(=O)NCCCN1CCCC1=O)NCc1ccco1 | 463 | 3.8% (inactive) | -6.6% (inactive) | 98.6% | -81.8% (inactive) | 118% | -0.358 (inactive) | -4.3e-05 (inactive) | 0.00452 (inactive) | inactive | 11.7% (inactive) | 12.7% (inactive) |
| Cc1sc2ncnc(Oc3ccc(-n4ccnc4)cc3)c2c1C | 377 | -13.2% (inactive) | -1% (inactive) | 109% | -56.2% (inactive) | 140% | -0.382 (inactive) | 7e-06 (inactive) | 0.00491 (inactive) | inactive | -6.33% (inactive) | -14.4% (inactive) |
| CC1Oc2ccccc2N(Cc2ccccc2Cl)C1=O (centres undefined) | 630 | 15.4% (inactive) | -11.1% (inactive) | 59.5% | -90.8% (inactive) | 106% | -0.475 (inactive) | -5.9e-05 (inactive) | 0.00421 (inactive) | inactive | -20.2% (inactive) | -52.6% (inactive) |
| CCc1n[nH]c2c1C(=O)CC(C)(C)C2 | 438 | -5.8% (inactive) | 4.8% (inactive) | 97.7% | 19.5% (inactive) | 110% | -0.382 (inactive) | -5e-05 (inactive) | 0.00556 (inactive) | inactive | -8.61% (inactive) | -7.25% (inactive) |
